Measurements: ChEMBL document CHEMBL4118259, “Synthesis of sulfadiazinyl acyl/aryl thiourea derivatives as calf intestinal alkaline phosphatase inhibitors, pharmacokinetic properties, lead optimization, Lineweaver-Burk plot evaluation and binding analysis” (Bioorg Med Chem, 2018)
Active and inactive are the calls of the source. No cut-off for these calls is given here.

Assay: Antioxidant activity assessed as DPPH radical scavenging activity at 100 ug/ml measured after 30 mins
Type: functional
In short: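 DPPH radical scavenging with compounds at 100 µg/mL; mixture incubated at room temperature for 30 min, absorbance read at 517 nm; ascorbic acid as reference inhibitor; percentage activity given as mean ± SEM.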

Compound | Activity
CCCC(=O)NC(=S)Nc1ccc(S(=O)(=O)Nc2ncccn2)cc1 | inactive
O=C(NC(=S)Nc1ccc(S(=O)(=O)Nc2ncccn2)cc1)c1ccc(Cl)cc1Cl | Active
O=C(NC(=S)Nc1ccc(S(=O)(=O)Nc2ncccn2)cc1)c1ccc(F)cc1 | inactive
O=C(NC(=S)Nc1ccc(S(=O)(=O)Nc2ncccn2)cc1)c1ccc(Cl)cc1 | inactive
CCCCCCC(=O)NC(=S)Nc1ccc(S(=O)(=O)Nc2ncccn2)cc1 | inactive
O=C(NC(=S)Nc1ccc(S(=O)(=O)Nc2ncccn2)cc1)c1ccccc1Cl | inactive
COc1ccc(C(=O)NC(=S)Nc2ccc(S(=O)(=O)Nc3ncccn3)cc2)cc1 | inactive
O=C1O[C@H]([C@@H](O)CO)C(O)=C1O | Active
O=C(NC(=S)Nc1ccc(S(=O)(=O)Nc2ncccn2)cc1)c1cc([N+](=O)[O-])cc([N+](=O)[O-])c1 | Active
CC(=O)NC(=S)Nc1ccc(S(=O)(=O)Nc2ncccn2)cc1 | inactive
CCCCCCCC(=O)NC(=S)Nc1ccc(S(=O)(=O)Nc2ncccn2)cc1 | inactive
